Measured values from ChEMBL document CHEMBL4811308, “Design, synthesis and broad spectrum antibreast cancer activity of diarylindoles via induction of apoptosis in aggressive breast cancer cells” (Bioorg Med Chem, 2021).

Assays:
[1] = system: MDA-MB-231; assay: Induction of apoptosis in human MDA-MB-231 cells assessed as viable cells at 6 uM incubated for 24 hrs by annexin-V-FITC and PI staining based flow cytometry analysis (reference value: 95.27 to 97.16 %); format: functional; settings: read-out: Activity
[2] = Acute toxicity in Swiss albino mouse assessed as hemoglobin level at 5 mg/kg, po administered once and observed for 7 days (reference value: 17.35 +/- 0.3 gm/dl); format: organism-based; settings: in vivo, 168 h, time 7 day
[3] = Acute toxicity in Swiss albino mouse assessed as WBC level at 5 mg/kg, po administered once and observed for 7 days (reference value: 8.55 +/- 2.71 /mm3); format: organism-based; settings: in vivo, 168 h, time 7 day
[4] = Acute toxicity in Swiss albino mouse assessed as SGOT level at 5 mg/kg, po administered once and observed for 7 days (reference value: 22.94 +/- 4.04 U/L); format: organism-based; settings: in vivo, 168 h, time 7 day
[5] = Acute toxicity in Swiss albino mouse assessed as creatinine level at 5 mg/kg, po administered once and observed for 7 days (reference value: 0.11 +/- 0.03 mg/dL); format: organism-based; settings: in vivo, 168 h, time 7 day
[6] = Acute toxicity in Swiss albino mouse assessed as triglyceride level at 5 mg/kg, po administered once and observed for 7 days (reference value: 81.12 +/- 7.75 mg/dl); format: organism-based; settings: in vivo, 168 h, time 7 day
[7] = Acute toxicity in Swiss albino mouse assessed as bilirubin level at 5 mg/kg, po administered once and observed for 7 days (reference value: 0.44 +/- 0.06 mg/dl); format: organism-based; settings: in vivo, 168 h, time 7 day
[8] = Acute toxicity in Swiss albino mouse assessed as cholesterol level at 5 mg/kg, po administered once and observed for 7 days (reference value: 122.05 +/- 8.12 mg/dl); format: organism-based; settings: in vivo, 168 h, time 7 day
[9] = Acute toxicity in Swiss albino mouse assessed as albumin at 5 mg/kg, po administered once and observed for 7 days (reference value: 1.62 +/- 0.09 g/dl); format: organism-based; settings: in vivo, 168 h, time 7 day
[10] = Acute toxicity in Swiss albino mouse assessed as protein level at 5 mg/kg, po administered once and observed for 7 days (reference value: 2.01 +/- 0.11 mg/ml); format: organism-based; settings: in vivo, 168 h, time 7 day
[11] = Acute toxicity in Swiss albino mouse assessed as body weight at 50 mg/kg, po administered once and observed for 7 days (reference value: 22.75 +/- 0.93 gm); format: organism-based; settings: in vivo, 168 h, time 7 day
[12] = Acute toxicity in Swiss albino mouse assessed as hemoglobin level at 50 mg/kg, po administered once and observed for 7 days (reference value: 17.35 +/- 0.3 gm/dl); format: organism-based; settings: in vivo, 168 h, time 7 day
[13] = Acute toxicity in Swiss albino mouse assessed as RBC level at 50 mg/kg, po administered once and observed for 7 days (reference value: 9.21 +/- 0.32 /mm3); format: organism-based; settings: in vivo, 168 h, time 7 day
[14] = Acute toxicity in Swiss albino mouse assessed as SGOT level at 50 mg/kg, po administered once and observed for 7 days (reference value: 22.94 +/- 4.04 U/L); format: organism-based; settings: in vivo, 168 h, time 7 day
[15] = Acute toxicity in Swiss albino mouse assessed as creatinine level at 50 mg/kg, po administered once and observed for 7 days (reference value: 0.11 +/- 0.03 mg/dL); format: organism-based; settings: in vivo, 168 h, time 7 day
[16] = Acute toxicity in Swiss albino mouse assessed as triglyceride level at 50 mg/kg, po administered once and observed for 7 days (reference value: 81.12 +/- 7.75 mg/dl); format: organism-based; settings: in vivo, 168 h, time 7 day
[17] = Acute toxicity in Swiss albino mouse assessed as cholesterol level at 50 mg/kg, po administered once and observed for 7 days (reference value: 122.05 +/- 8.12 mg/dl); format: organism-based; settings: in vivo, 168 h, time 7 day
[18] = Acute toxicity in Swiss albino mouse assessed as albumin at 50 mg/kg, po administered once and observed for 7 days (reference value: 1.62 +/- 0.09 g/dl); format: organism-based; settings: in vivo, 168 h, time 7 day
[19] = Acute toxicity in Swiss albino mouse assessed as body weight at 300 mg/kg, po administered once and observed for 7 days (reference value: 22.75 +/- 0.93 gm); format: organism-based; settings: in vivo, 168 h, time 7 day
[20] = Acute toxicity in Swiss albino mouse assessed as WBC level at 300 mg/kg, po administered once and observed for 7 days (reference value: 8.55 +/- 2.71 /mm3); format: organism-based; settings: in vivo, 168 h, time 7 day
[21] = Acute toxicity in Swiss albino mouse assessed as ALP level at 300 mg/kg, po administered once and observed for 7 days (reference value: 123.22 +/- 16.04 U/L); format: organism-based; settings: in vivo, 168 h, time 7 day
[22] = Acute toxicity in Swiss albino mouse assessed as SGOT level at 300 mg/kg, po administered once and observed for 7 days (reference value: 22.94 +/- 4.04 U/L); format: organism-based; settings: in vivo, 168 h, time 7 day
[23] = Acute toxicity in Swiss albino mouse assessed as SGPT level at 300 mg/kg, po administered once and observed for 7 days (reference value: 12.65 +/- 2.98 U/L); format: organism-based; settings: in vivo, 168 h, time 7 day
[24] = Acute toxicity in Swiss albino mouse assessed as triglyceride level at 300 mg/kg, po administered once and observed for 7 days (reference value: 81.12 +/- 7.75 mg/dl); format: organism-based; settings: in vivo, 168 h, time 7 day
[25] = Acute toxicity in Swiss albino mouse assessed as bilirubin level at 300 mg/kg, po administered once and observed for 7 days (reference value: 0.44 +/- 0.06 mg/dl); format: organism-based; settings: in vivo, 168 h, time 7 day
[26] = Acute toxicity in Swiss albino mouse assessed as albumin at 300 mg/kg, po administered once and observed for 7 days (reference value: 1.62 +/- 0.09 g/dl); format: organism-based; settings: in vivo, 168 h, time 7 day
[27] = Acute toxicity in Swiss albino mouse assessed as protein level at 300 mg/kg, po administered once and observed for 7 days (reference value: 2.01 +/- 0.11 mg/ml); format: organism-based; settings: in vivo, 168 h, time 7 day
[28] = Acute toxicity in Swiss albino mouse assessed as mortality at 5 to 300 mg/kg, po administered once and observed for 7 days; format: organism-based; settings: in vivo, 168 h, dose 5-300 mg/kg, time 7 day
In short: (§1)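 Acute oral toxicity per OECD guideline 423; mice 20–25 g, 3 male + 3 female per group, acclimatized 7 days at 22 ± 5 °C, 12 h light/dark. Compound dissolved in minimal DMSO, diluted in 0.7% CMC, single oral dose of 5, 50 or 300 mg/kg; controls given vehicle only. Clinical signs checked hourly on dosing day, then daily. Samples and body weights taken on day 7.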

[29] = Acute toxicity in Swiss albino mouse assessed as effect on gait at 5 to 300 mg/kg, po administered once and observed for 7 days; format: organism-based; settings: in vivo, 168 h, dose 5-300 mg/kg, time 7 day; in short: as §1
[30] = Acute toxicity in Swiss albino mouse assessed as absolute liver weight at 5 to 300 mg/kg, po administered once and observed for 7 days; format: organism-based; settings: in vivo, 168 h, dose 5-300 mg/kg, time 7 day; in short: as §1
[31] = Acute toxicity in Swiss albino mouse assessed as absolute lungs weight at 5 to 300 mg/kg, po administered once and observed for 7 days; format: organism-based; settings: in vivo, 168 h, dose 5-300 mg/kg, time 7 day; in short: as §1
[32] = Acute toxicity in Swiss albino mouse assessed as absolute spleen weight at 5 to 300 mg/kg, po administered once and observed for 7 days; format: organism-based; settings: in vivo, 168 h, dose 5-300 mg/kg, time 7 day; in short: as §1
[33] = Acute toxicity in Swiss albino mouse assessed as relative liver weight at 5 to 300 mg/kg, po administered once and observed for 7 days; format: organism-based; settings: in vivo, 168 h, dose 5-300 mg/kg, time 7 day; in short: as §1
[34] = Acute toxicity in Swiss albino mouse assessed as relative lungs weight at 5 to 300 mg/kg, po administered once and observed for 7 days; format: organism-based; settings: in vivo, 168 h, dose 5-300 mg/kg, time 7 day; in short: as §1
[35] = Acute toxicity in Swiss albino mouse assessed as relative spleen weight at 5 to 300 mg/kg, po administered once and observed for 7 days; format: organism-based; settings: in vivo, 168 h, dose 5-300 mg/kg, time 7 day; in short: as §1

SMILES	viability at 6 µM [1] [%]	Activity [2] [g/dL]	Activity [3] [thousands/mm3]	Activity [4] [U/L]	Activity [5] [mg/dL]	Activity [6] [mg/dL]	Activity [7] [mg/dL]	Activity [8] [mg/dL]	Activity [9] [g/dL]	Activity [10] [mg/mL]	Activity [11] [g]	Activity [12] [g/dL]	Activity [13] [million/mm3]	Activity [14] [U/L]	Activity [15] [mg/dL]	Activity [16] [mg/dL]	Activity [17] [mg/dL]	Activity [18] [g/dL]	Activity [19] [g]	Activity [20] [thousands/mm3]	also measured
COc1ccc2c(c1)c(Cc1ccc(OCCN3CCCCC3)cc1)c(-c1cc(OC)c(OC)c(OC)c1)n2Cc1ccc(OCCN2CCCCC2)cc1	44.6																				
CCN(CC)CCOc1ccc(Cc2c(-c3cc(OC)c(OC)c(OC)c3)n(Cc3ccc(OCCN(CC)CC)cc3)c3ccc(OC)cc23)cc1	69.7																				
COc1ccc2c(c1)c(Cc1ccc(OCCN(C)C)cc1)c(-c1cc(OC)c(OC)c(OC)c1)n2Cc1ccc(OCCN(C)C)cc1	36.2	16.59	6.73	22.11	0.12	63.83	0.3	112.13	1.52	1.61	21.31	17.01	8.72	21.92	0.14	91.7	121.96	1.43	21.88	5.53	Activity [21]: 98.7 U/L; Activity [22]: 27.73 U/L; Activity [23]: 16 U/L; Activity [24]: 91.2 mg/dL; Activity [25]: 0.36 mg/dL; Activity [26]: 1.94 g/dL; Activity [27]: 1.93 mg/mL; Activity [28]: Non-Toxic; Activity [29]: Non-Toxic; Activity [30]: Non-Toxic; Activity [31]: Non-Toxic; Activity [32]: Non-Toxic; Activity [33]: Non-Toxic; Activity [34]: Non-Toxic; Activity [35]: Non-Toxic
COc1ccc2c(c1)c(Cc1ccc(OC(C)CN(C)C)cc1)c(-c1cc(OC)c(OC)c(OC)c1)n2Cc1ccc(OC(C)CN(C)C)cc1 (configuration not stated)	45.8	15.83	6.23	28.86	0.12	105.82	0.34	117.25	1.48	1.57	23.48	15.21	8.67	33.28	0.12	83.99	108.65	1.29	22.75	5.6	Activity [21]: 74.12 U/L; Activity [22]: 33.25 U/L; Activity [23]: 19.12 U/L; Activity [24]: 86.58 mg/dL; Activity [25]: 0.36 mg/dL; Activity [26]: 1.53 g/dL; Activity [27]: 1.66 mg/mL; Activity [28]: Non-Toxic; Activity [29]: Non-Toxic; Activity [30]: Non-Toxic; Activity [31]: Non-Toxic; Activity [32]: Non-Toxic; Activity [33]: Non-Toxic; Activity [34]: Non-Toxic; Activity [35]: Non-Toxic
